Only some compounds are listed: those with a hit (about 1% of all), similar ones and a draw of the others.
KLK5 inh = kallikrein 5 (human) inhibition; AID 873; actives 0.59% (n = 210,000); inhibition, % at 5 µM; recombinant hK5, fluorogenic AMC substrate cleavage;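 active = inhibition of 40% or more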;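 also: 0% = enzyme controls without compound and 100% = no-enzyme blanks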
thrombin 1536 = thrombin (human) inhibition | actives 0.26% (n = 220,000) | alpha-thrombin, Boc-VPR-AMC fluorogenic substrate cleavage | P00734 | inhibition, % at 5 µM;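 active = inhibition at or above 40%; inactive = inhibition below 40%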;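 also: 0% = enzyme with no compound and 100% = wells without enzyme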
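System – human alpha-thrombin protein · Reagent – Boc-VPR-AMC substrate, 15 µM final · Compound – 5 µM single dose in 0.2% DMSO · Schedule – reaction at room temperature · Technique – AMC fluorescence at 355 nm excitation and 460 nm emission · Read-out basis – % inhibition relative to enzyme controls and enzyme-free blanks · Control set – no-compound enzyme wells and no-enzyme blanks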
FXIIa inh 1536 = factor XIIa (human) inhibition; P00748; purified FXIIa, Boc-QGR-AMC fluorogenic substrate, 2 h; inhibition, % at 5 µM; actives 0.3% (n = 220,000); in the data active = inhibition above about 40%;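 also: 0% = enzyme with no compound and 100% = blank without enzyme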
FXIa inh 1536 = factor XIa (human) inhibition | P03951 | purified FXIa, Boc-Glu-Ala-Arg-AMC fluorogenic substrate | inhibition, % at 5 µM | actives 0.14% (n = 220,000) | AID 798;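 active = inhibition of at least 40%; inactive = inhibition below 40%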;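 also: fluorescence of freed AMC excited at 355 nm; 0% = enzyme without compound and 100% = no enzyme blank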
Target sequence (P03951 19-387 limits assumed): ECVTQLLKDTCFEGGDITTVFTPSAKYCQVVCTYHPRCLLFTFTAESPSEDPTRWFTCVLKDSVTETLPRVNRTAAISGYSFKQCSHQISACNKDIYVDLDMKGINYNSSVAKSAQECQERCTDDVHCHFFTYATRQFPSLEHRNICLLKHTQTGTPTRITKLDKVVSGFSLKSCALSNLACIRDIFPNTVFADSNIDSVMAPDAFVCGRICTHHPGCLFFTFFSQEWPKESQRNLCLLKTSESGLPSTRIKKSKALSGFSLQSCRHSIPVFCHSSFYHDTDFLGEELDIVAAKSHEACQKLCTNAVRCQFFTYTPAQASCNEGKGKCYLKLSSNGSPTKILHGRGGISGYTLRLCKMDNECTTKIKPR
Target sequence (P03951 388-625 limits assumed): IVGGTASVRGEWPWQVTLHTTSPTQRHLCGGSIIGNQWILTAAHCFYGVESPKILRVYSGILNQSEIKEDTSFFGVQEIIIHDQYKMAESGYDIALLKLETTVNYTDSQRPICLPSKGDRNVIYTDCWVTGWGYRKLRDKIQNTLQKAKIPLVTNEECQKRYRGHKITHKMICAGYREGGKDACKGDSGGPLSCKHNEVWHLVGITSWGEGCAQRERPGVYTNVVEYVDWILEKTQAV
Starred values were filed as active, the others as inactive; . = no result given.

SMILES	KLK5 inh	thrombin 1536	FXIIa inh 1536	FXIa inh 1536
O=c1[nH]c(-[n+]2ccccc2)c(/C=N/NC([S-])=Nc2ccccc2)s1	44.0*	-5.2	3.0	-11.7
CC(=O)Oc1ccc2ccc(=O)oc2c1	-13.0	2.4	12.4	2.0
Nc1nc(-c2ccco2)nn1C(=O)c1cccnc1	-10.3	64.3*	27.5	-5.8
O=C(NCC(c1cccnc1)N1CCN(c2ccc(F)cc2)CC1)OCc1ccccc1 (stereo not given)	46.4*	21.2	14.1	9.6
CCCn1nnnc1NC(=O)c1ccc(C)cc1Cl	7.9	0.6	1.1	-5.0
CCOc1ccc(NC(=O)CCCOc2cc(=O)n(C)c3ccccc23)cc1	3.4	-17.6	3.1	7.8
COc1ccc(C2C(C(=O)Nc3ccccc3)=C(C)N=C3SCC(=O)N32)cc1 (stereo not given)	-29.0	4.5	17.9	9.7
O=C(CSc1ncnc2c1cnn2CCO)Nc1cccc(C(F)(F)F)c1	-13.2	-5.0	2.5	-3.6
OCc1nc2ccccc2n1/N=C/c1cccs1	42.9*	14.7	17.0	15.8
Cc1cc(C(C#N)c2cccc(Cl)c2)n2ncnc2n1 (stereo not given)	-1.1	0.6	41.9*	14.4
CN(C)S(=O)(=O)c1ccc(N2CCCC2)c(C(=O)Nc2nc(-c3cc(F)ccc3F)cs2)c1	-16.8	-6.2	5.1	4.4
CCSc1nnc(COc2ccccc2)n1CC	2.0	-1.4	4.6	-1.5
CCOc1ncccc1C(=O)NCCN1C(=O)S/C(=C/c2cccs2)C1=O	-7.6	2.4	19.9	12.3
O=C(/C=C/c1ccc(S(=O)(=O)N2CCOCC2)cc1)NCc1ccccc1	-5.7	-1.9	15.0	4.7
COc1cc(OC)cc(C(=O)NNC(=O)c2ccccc2Br)c1	30.5	88.6*	0.9	-4.0
COc1cc(C2SCC(=O)N2c2c(C)n(C)n(-c3ccccc3)c2=O)ccc1O (stereo not given)	23.2	28.2	19.3	42.9*
COc1ccc(N2C(=S)N=C(Nc3ccccc3)C23CCCCC3)cc1	0.7	101.1*	10.1	-2.1
COc1ccc(N/C(=N\c2nc(C)cc(C)n2)NC(C)=O)cc1OC	-5.2	50.2*	12.6	1.0
NS(=O)(=O)c1ccc(Cl)cc1[N+](=O)[O-]	16.7	22.2	46.1*	41.0*
Cc1ccnc(NC(=O)Cn2cc([N+](=O)[O-])cn2)c1	-13.4	-3.5	5.1	-5.2
CNc1ncc(C(=O)c2ccc(Br)cc2)s1	2.6	7.9	8.1	7.5
COC(=O)CCSCC(=O)Nc1ccc(S(=O)(=O)N2CCOCC2)cc1OC	-3.4	-6.8	-0.6	-6.7
CCCCC(CCC(=O)O)(C(=O)OCC)c1csc(Nc2ccc(C)cc2)n1 (stereo not given)	8.0	-10.0	9.9	-0.1
S=C1NC[C@H](Cc2ccccc2)N1CCc1cccc2ccccc12	2.0	1.2	8.2	0.9
COc1ccccc1-c1cc(C(=O)NCc2ccco2)no1	48.3*	5.3	24.0	10.6
SMILES	KLK5 inh	thrombin 1536	FXIIa inh 1536	FXIa inh 1536
O=C(COC(=O)c1cc(Br)ccc1O)Nc1cc(S(=O)(=O)N2CCCC2)ccc1Cl	-19.2	45.3*	0.9	-7.8
CC12CCC(c3c(C(=O)O)nn(-c4ccccc4)c31)C2(C)C (stereo not given)	12.3	-2.7	4.8	2.5
Cn1c(SCC(=O)NC(C)(C)C)nnc1-c1ccc(C(C)(C)C)cc1	41.5*	18.3	9.1	17.3
COc1cc(COCC(O)CN2CCOCC2)cc(OC)c1OC (stereo not given)	-7.2	-8.4	44.7*	8.6
Cc1sc(NC(=O)CSc2nnnn2C2CCCC2)c(C#N)c1C	-9.2	-9.9	44.0*	20.1
O=C(COC(=O)C1CC(=O)N(Cc2ccco2)C1)c1ccc(OC(=O)c2ccco2)cc1 (stereo not given)	31.4	23.5	40.5*	25.3
CC12CCC(c3c(C(=O)Nc4nccs4)nn(-c4ccccc4)c31)C2(C)C (stereo not given)	52.0*	13.8	22.1	11.5
Nc1ccccc1SC1CC(=O)N(c2ccc3c(c2)OCCO3)C1=O (stereo not given)	-4.4	-4.9	5.0	-5.0
CCCNC(=O)N1CCN(c2ncccn2)CC1	60.8*	24.1	18.6	17.3
O=C1CSC(c2ccc(Cl)cc2)N1c1cccnc1 (stereo not given)	7.5	-3.7	5.8	6.0
Nc1nc(-c2ccc(Cl)cc2)cc(C(F)(F)F)n1	41.9*	10.1	16.0	8.8
Cc1c(C)[n+](=O)c(-c2cccs2)c(C)n1[O-]	-12.3	-0.7	-6.7	-6.7
Cc1ccc(-n2c(C)cc(/C=N/NC(=O)CN(c3ccc(C)cc3C)S(C)(=O)=O)c2C)cc1	42.4*	27.1	30.4	21.8
CCC(C)NCCOCCOc1ccc(C)cc1OC (stereo not given)	-3.5	2.5	11.0	18.9
COc1cc(CC(=O)Nc2nccs2)cc(OC)c1OC	42.7*	5.5	2.7	-1.1
COc1ccc(N2C(=O)C(Cl)=C(N3CCCC(C)C3)C2=O)cc1 (stereo not given)	2.1	3.7	57.1*	43.6*
O=C(CSc1nnc(-c2ccccc2)c(-c2ccccc2)n1)Nc1ncc(Cl)cc1Cl	-3.6	-2.0	2.7	0.8
COc1ccc(OC)c(S(=O)(=O)N2CCCC(C)C2)c1 (stereo not given)	-3.7	-3.8	33.1	49.0*
C=C(C)CNC(=S)N/N=C/c1ccc(NC(C)=O)cc1	-2.1	-9.8	3.9	-5.3
NC(=O)COC(=O)c1ccc(-c2ccccc2)cc1	0.1	-0.1	4.4	5.5
CC(=O)Nc1ccc(NS(=O)(=O)c2ccc(C)cc2)c([N+](=O)[O-])c1	-0.5	-0.9	5.5	-2.5
Cn1c(NCCc2ccccc2)cc(=O)n(C)c1=O	2.6	-1.6	77.1*	-1.6
COc1cc(C(=O)NC(=S)Nc2nccs2)cc(OC)c1OC	3.6	0.1	10.6	1.2
O=C(N/N=C(\CC(=O)c1cccs1)C(F)(F)F)c1ccncc1	61.4*	8.2	23.5	36.9
O=C(c1cc2cc(Br)ccc2o1)N1CCOCC1	.	-1.1	10.7	-0.2
SMILES	KLK5 inh	thrombin 1536	FXIIa inh 1536	FXIa inh 1536
COc1ccc(S(=O)(=O)N(CCCN2CCCC2=O)Cc2cc3c(C)cc(C)cc3[nH]c2=O)cc1	133.4*	6.0	-1.0	-6.0
CC(C)(C)C(=O)N1NC(=Nc2ccccc2)SC1(C)C	33.7	6.2	40.4*	30.8
CCOC(=O)c1sc2cc([N+](=O)[O-])cc(SCC(=O)OC)c2c1N	68.0*	28.6	31.5	10.8
Cc1cc(/C(N)=N/OC(=O)c2cccc(Cl)c2)no1	-2.2	5.3	17.2	-2.8
COc1ccc2c(C)cc(SCC(=O)Nc3ccc(Cl)cn3)nc2c1	-20.8	-4.0	15.9	6.4
Cc1ccc(C2CC(=O)C(C=NCCN3CCN(C(=S)Nc4ccc(F)cc4)CC3)=C(O)C2)cc1 (stereo not given)	-3.1	-8.2	6.5	-2.5
Cc1nn(C)c(=O)n1N(C)c1ncc(C(F)(F)F)cc1Cl	1.5	-0.2	10.6	-0.3

Screening results from PubChem.
